Screens (PubChem)
In the library only some 5.8% were active in any assay of this set; here they are far more common.
T cruzi growth-1: T. cruzi intracellular proliferation inhibitors, primary screen, cell-based, beta-gal Tulahuen parasites, NIH3T3 host, luminescence | T. cruzi beta-gal in NIH3T3, GalScreen luminescence, 90 h | inhibition, % at 8.34 µM | 77,000 compounds, 5.9% hits;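 active = mean inhibition above about 93%, with at least 55% of replicates each passing it, limit read from the data, passing the limit was not always enough; inconclusive = only one of those two conditions holds; inactive = neither condition holds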
Pf Dd2 inh: P. falciparum Dd2 growth inhibitors, primary screen, SYBR Green fluorescence, single dose replicates | 72 h; hits give low values | activity change, % at 10 µM | 94,000 compounds, 2.3% hits | AID 1159554, 2015; in the data active = activity change below about -80%; inconclusive = no clear call, values can overlap the other calls
IDH1 mut inh: inhibitors of IDH1 R132H reductase, primary screen, biochemical, plate reader, single point | Isocitrate dehydrogenase [NADP] cytoplasmic (Homo sapiens), O75874 | diaphorase/resazurin fluorescence, 60 min | inhibition, % at 10 µM | 70,000 compounds, 0.18% hits; in the data active = inhibition above about 34%; inconclusive = no clear call, values can overlap the other calls; inactive = below about 11%
KDM4C inh: inhibitors of GASC-1 (KDM4C) histone demethylase, primary screen, biochemical, single concentration HTS; Lysine-specific demethylase 4C (Homo sapiens), Q9H3R0; GST-KDM4C 2-372, H3K9me3 peptide, LANCE TR-FRET; inhibition, % at 12.5 µM; 96,000 compounds, 0.15% hits; AID 720574, 2013;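 active = mean replicate inhibition above about 25%, with at least 55% of replicates also reaching it, limit read from the data, passing the limit was not always enough; inconclusive = only one of those two conditions met; inactive = neither condition met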
Target sequence (Q9H3R0 2-372 limits assumed): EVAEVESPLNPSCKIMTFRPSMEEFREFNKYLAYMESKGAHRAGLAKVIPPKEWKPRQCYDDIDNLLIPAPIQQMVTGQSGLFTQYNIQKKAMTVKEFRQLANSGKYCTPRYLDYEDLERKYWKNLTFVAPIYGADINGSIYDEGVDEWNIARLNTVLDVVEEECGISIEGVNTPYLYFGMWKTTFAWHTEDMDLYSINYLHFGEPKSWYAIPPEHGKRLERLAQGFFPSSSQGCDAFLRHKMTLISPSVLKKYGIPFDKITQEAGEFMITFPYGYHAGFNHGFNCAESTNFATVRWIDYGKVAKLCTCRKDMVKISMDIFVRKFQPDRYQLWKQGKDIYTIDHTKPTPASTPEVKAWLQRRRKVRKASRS
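Compound: one test concentration per compound; Material: GST-GASC-1 enzyme fragment 2-372; Amount: GASC-1 enzyme at 10 nM final in reaction; Also added: H3K9me3 peptide substrate, Fe(II), 2-oxoglutarate; Technique: LANCE TR-FRET; Times: 30 min demethylation and 1 h detection at room temperature.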
T cruzi growth-2: T. cruzi intracellular proliferation inhibitors, confirmation, cell-based, NIH3T3 host, beta-gal parasite, luminescence, cherry-pick | 5,600 compounds, 72% hits | AID 651739, 2012 | shares compounds with T cruzi growth-1 | inhibition, % at 8.35 µM | T. cruzi beta-gal in NIH3T3, GalScreen luminescence, 90 h;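 active = mean replicate inhibition above about 95% and at least 55% of replicates individually reaching it, limit read from the data; inconclusive = only one of the two criteria is met; inactive = neither criterion is met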
T cruzi growth-3: inhibitors of intracellular T. cruzi replication, confirmation, NIH3T3 host cells, beta-gal parasites, cherry-pick, set 2 | T. cruzi beta-gal in NIH3T3, GalScreen luminescence, 90 h | inhibition, % at 2.09 µM | 5,600 compounds, 21% hits | shares compounds with T cruzi growth-1;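 active = mean inhibition above about 95%, with at least 55% of replicates also reaching it, limit read from the data; inconclusive = meets just one of the two conditions; inactive = meets neither condition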
3T3 cytotox: cytotoxicity in mouse NIH/3T3 fibroblasts, confirmation, cytotoxicity control for T. cruzi proliferation inhibitor project, cell-based, cherry-pick, single point; shares compounds with T cruzi growth-1; cytotoxicity (signal decrease), % at 8.35 µM; 5,600 compounds, 14% hits; NIH/3T3 viability, CellTiter-Glo ATP luminescence, 90 h;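 active = mean signal decrease across replicates above about 35% based on untreated-well scatter, with enough replicates individually passing, limit read from the data; inconclusive = no rule stated though some were filed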
NIH3T3 tox 2: NIH/3T3 fibroblast cytotoxicity, confirmation, cytotoxicity control, cell-based, cherry-pick, single point, set 2; shares compounds with T cruzi growth-1; NIH/3T3 viability, CellTiter-Glo ATP luminescence, 90 h; inhibition, % at 24.9 µM; 5,600 compounds, 56% hits; AID 651744, 2012;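 active = mean loss of cell viability signal at or above a set limit, and enough replicates individually reaching it; inconclusive = meets only the mean limit or only the replicate share; inactive = meets neither condition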
Hits are given with their value; n = inactive; u = inconclusive; x = not tested or not shown.

SMILES | T cruzi growth-1 | Pf Dd2 inh | IDH1 mut inh | KDM4C inh | T cruzi growth-2 | T cruzi growth-3 | 3T3 cytotox | NIH3T3 tox 2
COc1cccc(NC(=O)N(C)C[C@H]2Oc3cc(C#CC4(O)CCCC4)ccc3S(=O)(=O)N([C@H](C)CO)C[C@@H]2C)c1 | x | n | x | n | x | x | x | x
Cc1ccccc1-c1ccc([C@@H]2[C@@H](CO)N3CCCCN(S(=O)(=O)c4cn(C)cn4)C[C@H]23)cc1 | n | n | x | n | x | x | x | x
C[C@H](CO)N1C[C@H](C)[C@H](CN(C)Cc2ccc(-c3ccccc3)cc2)Oc2c(NS(=O)(=O)c3ccccc3)cccc2C1=O | n | n | x | n | x | x | x | x
COc1ccc(S(=O)(=O)N2CCCCN3[C@H](CO)[C@@H](c4ccc(-c5cccnc5)cc4)[C@H]3C2)cc1 | 113 | n | x | n | n | n | n | n
C[C@H](CO)N1C[C@H](C)[C@H](CN(C)Cc2ccc(Cl)c(Cl)c2)Oc2ccc(NC(=O)CCCCCC(=O)Nc3ccccc3N)cc2C1=O | 97 | n | x | n | 103 | 102 | n | 32
CCCNC(=O)N(C)C[C@@H]1Oc2cc(C3=CCCC3)ccc2S(=O)(=O)N([C@@H](C)CO)C[C@@H]1C | x | n | x | n | x | x | x | x
C[C@@H]1CN([C@@H](C)CO)C(=O)Cc2cc(NC(=O)Nc3ccc(C(F)(F)F)cc3)ccc2O[C@@H]1CN(C)C | x | n | n | n | x | x | x | x
C[C@@H]1CCCCO[C@H](CN(C)C(=O)Nc2ccc(F)cc2)[C@@H](C)CN([C@H](C)CO)C(=O)c2cc(NC(=O)Nc3ccc(C(F)(F)F)cc3)ccc2O1 | u | n | x | n | 105 | 101 | n | n
CC=Cc1ccc2n(c1=O)C[C@@H]1[C@@H](CO)[C@H](C(=O)NCCN3CCCC3)N(C(=O)NCCC)[C@H]21 (mixture of isomers) | n | n | x | n | x | x | x | x
OC[C@@H]1[C@H](c2ccc(-c3ccc(F)cc3)cc2)[C@H]2CN(Cc3ccncc3)CCCCN12 | 108 | n | x | n | n | n | u | 104
Cn1c(SCC(=O)Nc2ccccc2C(F)(F)F)nnc1-c1ccc(F)cc1 | x | x | n | x | x | x | x | x
C[C@H]1CN([C@@H](C)CO)C(=O)c2cc(NS(=O)(=O)c3ccc(Cl)cc3)ccc2O[C@@H]1CN(C)Cc1ccc(C(=O)Nc2ccccc2N)cc1 | n | n | x | n | x | x | x | x
C[C@H]1CCCCO[C@H](CN(C)Cc2ccc3c(c2)OCO3)[C@@H](C)CN([C@@H](C)CO)C(=O)c2cc(NC(=O)NC3CCCCC3)ccc2O1 | 100 | x | x | n | 108 | n | n | 102
C[C@H]1CN([C@@H](C)CO)S(=O)(=O)c2ccc(C#CCN(C)C)cc2O[C@H]1CN(C)C(=O)C1CCC1 | 105.0 | n | n | n | 101.9 | n | n | n
C[C@@H]1CN([C@H](C)CO)C(=O)c2cc(NC(=O)CCC(F)(F)F)ccc2O[C@H]1CN(C)C(=O)NC1CCCCC1 | n | -87 | n | n | x | x | x | x
COc1ccccc1C(=O)Nc1ccc2c(c1)C(=O)N(C)C[C@H](OC)[C@H](C)CN[C@@H](C)CO2 | n | n | n | n | x | x | x | x
COc1ccc(NC(=O)Nc2ccc3c(c2)C(=O)N([C@@H](C)CO)C[C@H](C)[C@H](CN(C)Cc2ccc(-c4ccccc4)cc2)O3)cc1 | n | n | n | n | x | x | x | x
COc1ccc(NC(=O)N(C)C[C@@H]2Oc3cc(-c4ccc(C)cc4)ccc3S(=O)(=O)N([C@@H](C)CO)C[C@H]2C)cc1 | 97.2 | -92.7 | n | n | 103.5 | n | n | n
C[C@@H]1CN([C@H](C)CO)C(=O)c2cccc(NC(=O)Nc3ccc(C(F)(F)F)cc3)c2O[C@@H]1CN(C)S(=O)(=O)c1ccc(Cl)cc1 | 108 | n | n | x | 103 | 107 | n | 105
